NPY-Y2 PAM-ag: NPY-Y2 potentiators or agonists, primary screen, cell-based. 220,000 tested, 0.45% active. activation, % at 3.6 µM. Neuropeptide Y receptor type 2 (Homo sapiens), P49146. cells expressing NPY-Y2, potentiator/agonist read-out. AID 1359, 2008; in the data active = activation above about 27%;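 also: cells stimulated with NPY near EC25 plus isoproterenol at EC100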
NPY Y1 blocker: NPY-Y1 receptor antagonists, primary screen, cell-based. Neuropeptide Y receptor type 1 (Homo sapiens), P25929. HEK293-CNG Y1 cells, membrane potential fluorescence; NPY at EC95, then isoproterenol. inhibition, % at 3.6 µM. 200,000 tested, 1% active;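 active = inhibition above the campaign mean inhibition of all tested compounds plus 3 SD, cut at about 20% in these data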
Target sequence (P25929 whole entry, looked up): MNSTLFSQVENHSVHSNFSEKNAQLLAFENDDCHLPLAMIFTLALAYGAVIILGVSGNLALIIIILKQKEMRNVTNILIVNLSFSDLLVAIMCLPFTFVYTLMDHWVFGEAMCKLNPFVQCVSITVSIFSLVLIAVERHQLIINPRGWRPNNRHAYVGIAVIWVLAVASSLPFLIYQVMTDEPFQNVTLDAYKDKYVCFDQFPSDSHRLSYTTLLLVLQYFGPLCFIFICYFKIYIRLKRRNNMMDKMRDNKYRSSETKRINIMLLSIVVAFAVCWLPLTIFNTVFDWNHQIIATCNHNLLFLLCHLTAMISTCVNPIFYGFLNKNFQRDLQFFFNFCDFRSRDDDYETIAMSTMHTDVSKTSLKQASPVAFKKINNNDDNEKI
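Benchmarks – high control isoproterenol alone, low control NPY with isoproterenol · Material – HEK293 Y1/CNG channel cell line · Times – dye 3 h, compound 60 min room temperature, stimulation 45 min · Probe or stimulus – NPY (25 nM), isoproterenol (1 µM), Ro 20-1724 (25 µM) · Evaluation – % inhibition of NPY effect · Signal – fluorescence, membrane potential probe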
NPY1 pot ag: NPY-Y1 receptor potentiators or agonists, primary screen, cell-based; NPY-Y1 expressing cells, potentiator/agonist activation; Neuropeptide Y receptor type 1 (Homo sapiens), P25929; 220,000 tested, 0.37% active; activation, % at 3.6 µM; AID 1304, 2008; in the data active = activation above about 33%, passing the limit was not always enough;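 also: cells stimulated with NPY at EC10 then isoproterenol at EC100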
NPY-Y2 antag: NPY-Y2 receptor antagonists, primary screen, cell-based | inhibition, % at 2.7 µM | Neuropeptide Y receptor type 2 (Homo sapiens), P49146 | NPY-Y2 expressing cells, antagonist mode | 140,000 tested, 0.99% active
NPY-Y1 ant conf: NPY-Y1 receptor antagonists, retest of hits, confirmation, HEK293-CNG cells, membrane potential fluorescence, triplicate; cAMP; NPY challenge against isoproterenol-raised cAMP; AID 1254, 2008; inhibition, % at 3.6 µM; shares compounds with NPY Y1 blocker; 1,200 tested, 21% active; in the data active = inhibition above about 20%
NPY2 antag ctr: NPY-Y2 receptor antagonists, selectivity check, confirmation, counter-screen for NPY-Y1 antagonist project, HEK293-CNG cells, membrane potential fluorescence, triplicate | antagonism; cells given NPY, then isoproterenol | 1,200 tested, 28% active | shares compounds with NPY Y1 blocker | inhibition, % at 3.6 µM
A number is an active result; – = inactive; · = no result given. Sampled rows, rich in hits. Any-hit rate of the full collection: about 1.8%. Rule as the data show it, unless noted: active = inhibition above about 17%; inactive = the rest.

SMILES	NPY-Y2 PAM-ag	NPY Y1 blocker	NPY1 pot ag	NPY-Y2 antag	NPY-Y1 ant conf	NPY2 antag ctr
Cc1ccc(C(=O)NCCNc2nc3cc(C)c(C)cc3cc2C)cc1	–	33	–	·	41	65
COc1cccc(NC(=O)NC(C)C2CC3CCC2C3)c1 (configuration not stated)	–	24	–	·	–	34
O=C1CCC(/C=C/c2ccccc2)=NN1Cc1ccccc1	–	–	–	·	·	·
O=C1/C(=C/c2ccccn2)SC(=S)N1NS(=O)(=O)c1ccccc1	–	24	–	·	–	–
COc1cc(C2=Nc3ccc(Br)cc3C(c3ccccc3)N2CC(=O)NN)cc(OC)c1OC (configuration not stated)	–	·	–	·	·	·
CNC(=O)C1CC(=O)N(CCCc2ccccc2)C(=Nc2ccccc2)S1 (configuration not stated)	–	–	–	–	·	·
COCCNC(=O)C(c1cccs1)N(Cc1ccccc1)C(=O)Cn1nnc2ccccc21 (configuration not stated)	–	–	–	–	·	·
OC(COc1ccc2c(c1)CCC2)CN1CCN(c2ccccc2F)CC1 (configuration not stated)	–	26	–	–	–	–
N=c1n(CCN2CCOCC2)c2ccccc2n1Cc1ccccc1Br	–	21	–	–	–	–
COCCNc1nc(SCc2ccccc2)nc2sc3c(c12)CCC3	–	26	–	–	21	22
c1ccc(CNc2nc(N3CCN(Cc4ccccc4)CC3)nc3ccccc23)cc1	–	·	–	·	·	·
Cc1ccccc1N/C(SCc1ccc(Cl)cc1)=C(/C#N)C(=O)NCc1ccco1	–	34	–	–	–	–
CCOC(=O)C1=C(C)NC2=C(C(=O)CCC2)C1c1cn(Cc2ccc(Cl)cc2Cl)nc1-c1ccccc1 (configuration not stated)	–	35	–	–	30	39
N=c1c2c(-c3ccccc3)c(-c3ccccc3)n(Cc3ccco3)c2ncn1CCCN1CCOCC1	–	56	–	·	44	39
CCOCc1c(C(=O)OCC(=O)/C(C#N)=C(\C)N)oc2ccccc12	–	–	–	·	·	·
Nc1cc(C(F)(F)F)ccc1Nc1ccccc1	–	–	–	·	·	·
N#Cc1ccc(OCC(=O)Nc2ccccc2NS(=O)(=O)c2cccs2)cc1	–	–	–	–	·	·
CC(Sc1nnc2ccccn12)C(=O)NCc1ccc2c(c1)OCO2 (configuration not stated)	–	–	–	·	·	·
Cc1ccc(-c2nnc(N3CCC(C)CC3)c3ccccc23)cc1C	–	26	–	·	–	–
CCCCCc1ccc(OCCOCCn2c[n+](C)c3ccccc32)c(CCCCC)c1	–	35	–	·	42	23
O=C1CCCC2=C1C(c1ccncc1)c1c(nc(SCc3ccccc3Cl)[nH]c1=O)N2 (configuration not stated)	–	–	–	–	·	·
CCC(=O)Nc1nnc(C(C)(C)C)s1	–	–	–	–	·	·
O=C(c1nc2ccc(Cl)cn2c1CNCC[C@@H]1C[C@@H]2C=C[C@H]1C2)N1CCCCCCC1	–	–	–	·	·	·
O=C(OCC(=O)N1N=C(c2ccc(Cl)cc2)CC1c1ccco1)c1ccccc1O (configuration not stated)	–	22	–	–	–	–
CC(=O)Oc1ccc2ccccc2c1C(NC(=O)Cc1ccccc1)c1ccc(Cl)cc1 (configuration not stated)	–	–	–	–	·	·
N=c1c2c3c(sc2nc2n1CCCCC2)CCCCC3	–	20	–	–	–	–
COc1ccc(N2CCN(/C(=N\S(=O)(=O)c3ccccc3)Nc3nc(C)cc(C)n3)CC2)cc1	–	–	–	–	·	·
Cc1oc(-c2cccc(Cl)c2)nc1CN1CCC(C(=O)NCc2ccco2)CC1	–	–	–	–	·	·
Oc1ccc(-c2[nH]ncc2-c2cnn(-c3ccccc3)c2)c(O)c1	–	25	–	·	–	–
CCCCCCCn1c(=N)n(CC(O)c2ccco2)c2ccccc21 (configuration not stated)	–	32.9	–	·	24.5	23.5

High-throughput results (PubChem)
